In ChEMBL document CHEMBL3751760, “Discovery of Novel Potent and Selective Agonists at the Melanocortin-3 Receptor” (J Med Chem, 2015):
Activity calls are given as the source filed them. The calls are words filed in the database; no cut-off is given here. Where a SMILES comes first, the peptide text is derived from it. Bridges are numbered along the chain shown (N, C = ends). [ ]: non-standard residue; d: D form. d2Nal = N[C@H](Cc1ccc2ccccc2c1)C(=O)O; Nle = CCCC[C@H](N)C(=O)O

Assays:
[1] = molecular target: T1, Melanocyte-stimulating hormone receptor (Homo sapiens, UniProt Q01726); experiment: Displacement of 125I-labeled [Nle4,DPhe7]-alpha-MSH from human melanocortin 1 receptor expressed in HEK293 cells at 10 uM incubated for 40 mins by gamma counting analysis; format: cell-based
Outline: (§1)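 Whole-cell competition on stably transfected HEK293 cells, 100000 cells/well, seeded 48 h ahead. Binding buffer: MEM with Earle's salts, 25 mM HEPES pH 7.4, 0.2% BSA, 1 mM 1,10-phenanthroline, leupeptin, bacitracin. Unlabeled peptide plus 125I-[Nle4,DPhe7]-α-MSH (0.1386 nM, 100000 cpm/well) for 40 min at 37 °C. After washing, cells lysed with NaOH/Triton X-100 and read by γ counting.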

[2] = molecular target: T1, Melanocyte-stimulating hormone receptor; experiment: Agonist activity at human melanocortin 1 receptor expressed in HEK293 cells assessed as increase in intracellular cAMP accumulation incubated for 3 mins relative to MT-2; format: functional, cell-based
Outline: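 Stably transfected HEK293 cells grown in MEM with 10% FBS, penicillin/streptomycin and 1 mM sodium pyruvate, seeded 48 h ahead to 100000 cells/well. Cells preincubated 1 min at 37 °C in EBSS with IBMX (0.5 mM), then exposed to a concentration series for 3 min at 37 °C. Stopped with ice-cold Tris/EDTA, boiled 15 min, cAMP measured by competitive binding kit. Maximal cAMP expressed relative to the MT-II maximum; N = 4.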

[3] = molecular target: T2, Melanocortin receptor 5 (Homo sapiens, UniProt P33032); experiment: Agonist activity at human melanocortin 5 receptor expressed in HEK293 cells assessed as increase in intracellular cAMP accumulation incubated for 3 mins relative to MT-2; format: functional, cell-based
Outline: (§2)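 Same cAMP protocol in stably transfected HEK293 cells: IBMX (0.5 mM) preincubation for 1 min, then a peptide concentration series for 3 min at 37 °C, and cAMP measured by competitive binding kit.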

[4] = molecular target: T3, Melanocortin receptor 4 (Homo sapiens, UniProt P32245); experiment: Agonist activity at human melanocortin 4 receptor expressed in HEK293 cells assessed as increase in intracellular cAMP accumulation incubated for 3 mins relative to MT-2; format: functional, cell-based
Outline: as §2, with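 “kit. Act% max = highest cAMP level reached by the peptide divided by the highest level reached by MT-II, in percent.” for “kit.”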

[5] = molecular target: T4, Melanocortin receptor 3 (Homo sapiens, UniProt P41968); experiment: Agonist activity at human melanocortin 3 receptor expressed in HEK293 cells assessed as increase in intracellular cAMP accumulation incubated for 3 mins relative to MT-2; format: functional, cell-based; outline: as §2
[6] = molecular target: T2, Melanocortin receptor 5; experiment: Displacement of 125I-labeled [Nle4,DPhe7]-alpha-MSH from human melanocortin 5 receptor expressed in HEK293 cells incubated for 40 mins by gamma counting analysis; format: cell-based
[7] = molecular target: T3, Melanocortin receptor 4; experiment: Displacement of 125I-labeled [Nle4,DPhe7]-alpha-MSH from human melanocortin 4 receptor expressed in HEK293 cells incubated for 40 mins by gamma counting analysis; format: cell-based
[8] = molecular target: T4, Melanocortin receptor 3; experiment: Agonist activity at human melanocortin 3 receptor expressed in HEK293 cells assessed as intracellular cAMP accumulation incubated for 3 mins in presence of IBMX; format: functional, cell-based
Outline: (§3)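 HEK293 cells stably expressing the receptor were grown in MEM with 10% FBS and seeded 48 h ahead to 100000 cells/well. Cells were preincubated in EBSS with IBMX (0.5 mM) for 1 min at 37 °C, then given varied peptide concentrations for 3 min at 37 °C. The reaction was stopped with ice-cold Tris/EDTA, lysates were boiled 15 min, and cAMP was read by competitive binding kit.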

[9] = molecular target: T1, Melanocyte-stimulating hormone receptor; experiment: Agonist activity at human melanocortin 1 receptor expressed in HEK293 cells assessed as intracellular cAMP accumulation incubated for 3 mins in presence of IBMX; format: functional, cell-based; outline: as §3
[10] = molecular target: T1, Melanocyte-stimulating hormone receptor; experiment: Displacement of 125I-labeled [Nle4,DPhe7]-alpha-MSH from human melanocortin 1 receptor expressed in HEK293 cells incubated for 40 mins by gamma counting analysis; format: cell-based
Outline: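 Whole-cell competition on stably transfected HEK293 cells, 100000 cells/well, seeded 48 h ahead. Binding buffer: MEM with Earle's salts, 25 mM HEPES pH 7.4, 0.2% BSA, 1 mM 1,10-phenanthroline, leupeptin, bacitracin. After washing, cells lysed with NaOH/Triton X-100 and read by γ counting.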

[11] = molecular target: T3, Melanocortin receptor 4; experiment: Agonist activity at human melanocortin 4 receptor expressed in HEK293 cells assessed as intracellular cAMP accumulation incubated for 3 mins in presence of IBMX; format: functional, cell-based; outline: as §3
[12] = molecular target: T2, Melanocortin receptor 5; experiment: Agonist activity at human melanocortin 5 receptor expressed in HEK293 cells assessed as intracellular cAMP accumulation incubated for 3 mins in presence of IBMX; format: functional, cell-based; outline: as §3
[13] = molecular target: T4, Melanocortin receptor 3; experiment: Displacement of 125I-labeled [Nle4,DPhe7]-alpha-MSH from human melanocortin 3 receptor expressed in HEK293 cells incubated for 40 mins by gamma counting analysis; format: cell-based
[14] = molecular target: T3, Melanocortin receptor 4; experiment: Agonist activity at human melanocortin 4 receptor expressed in HEK293 cells assessed as intracellular cAMP accumulation at 10 uM incubated for 3 mins in presence of IBMX; format: functional, cell-based
Outline: (§4)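 Stably transfected HEK293 cells were grown in MEM with 10% FBS, penicillin/streptomycin and 1 mM sodium pyruvate, and seeded 48 h before assay to 100000 cells/well. Cells were preincubated 1 min at 37 °C in EBSS with IBMX (0.5 mM), then exposed to peptide for 3 min at 37 °C. The reaction was stopped with ice-cold Tris/EDTA, lysates were boiled 15 min, and cAMP was read by competitive binding kit.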

[15] = molecular target: T4, Melanocortin receptor 3; experiment: Agonist activity at human melanocortin 3 receptor expressed in HEK293 cells assessed as intracellular cAMP accumulation at 10 uM incubated for 3 mins in presence of IBMX; format: functional, cell-based; outline: as §4
[16] = molecular target: T2, Melanocortin receptor 5; experiment: Agonist activity at human melanocortin 5 receptor expressed in HEK293 cells assessed as intracellular cAMP accumulation at 10 uM incubated for 3 mins in presence of IBMX; format: functional, cell-based; outline: as §4
[17] = molecular target: T2, Melanocortin receptor 5; experiment: Displacement of 125I-labeled [Nle4,DPhe7]-alpha-MSH from human melanocortin 5 receptor expressed in HEK293 cells at 10 uM incubated for 40 mins by gamma counting analysis; format: cell-based; outline: as §1

T2 sequence (P33032 whole entry): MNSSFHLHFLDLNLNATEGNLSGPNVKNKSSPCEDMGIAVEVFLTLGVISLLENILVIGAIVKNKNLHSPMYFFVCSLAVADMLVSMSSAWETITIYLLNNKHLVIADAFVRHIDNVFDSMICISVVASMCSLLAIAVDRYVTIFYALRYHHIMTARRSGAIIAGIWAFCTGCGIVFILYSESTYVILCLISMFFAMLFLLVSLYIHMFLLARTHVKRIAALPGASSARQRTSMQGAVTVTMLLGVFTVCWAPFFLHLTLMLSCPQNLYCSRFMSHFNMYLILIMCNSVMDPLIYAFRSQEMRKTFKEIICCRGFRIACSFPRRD
T3 sequence (P32245 whole entry): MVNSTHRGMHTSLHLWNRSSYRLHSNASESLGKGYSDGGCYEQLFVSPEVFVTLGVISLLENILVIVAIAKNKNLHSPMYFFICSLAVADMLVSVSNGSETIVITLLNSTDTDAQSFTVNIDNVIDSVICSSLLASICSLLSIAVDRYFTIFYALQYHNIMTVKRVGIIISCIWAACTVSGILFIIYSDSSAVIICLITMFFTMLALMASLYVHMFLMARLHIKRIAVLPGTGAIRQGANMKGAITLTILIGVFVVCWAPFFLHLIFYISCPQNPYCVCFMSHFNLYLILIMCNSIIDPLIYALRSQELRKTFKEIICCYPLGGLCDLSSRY
T4 sequence (P41968 whole entry): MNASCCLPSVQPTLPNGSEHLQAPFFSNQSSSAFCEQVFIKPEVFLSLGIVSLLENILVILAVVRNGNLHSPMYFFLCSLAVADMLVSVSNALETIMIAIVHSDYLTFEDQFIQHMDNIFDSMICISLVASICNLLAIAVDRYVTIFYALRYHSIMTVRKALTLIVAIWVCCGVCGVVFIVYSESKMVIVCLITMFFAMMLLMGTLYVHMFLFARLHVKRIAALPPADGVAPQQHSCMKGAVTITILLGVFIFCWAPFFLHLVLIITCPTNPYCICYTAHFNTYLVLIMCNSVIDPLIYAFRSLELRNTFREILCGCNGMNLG

With `CCCC[C@H](NC(C)=O)C(=O)N[C@@H]1CC(=O)NCCCC[C@H](C(N)=O)NC(=O)[C@H](Cc2c[nH]c3ccccc23)NC(=O)[C@H](CCCNC(=N)N)NC(=O)[C@H](Cc2ccc3ccccc3c2)NC(=O)[C@H]2CCCN2C(=O)[C@@H](Cc2c[nH]c3ccccc23)NC1=O` the inhibition [1] was “inactive” and the %max [2] was 100%.
Compound `CCCC[C@@H](NC(C)=O)C(=O)N[C@H]1CC(=O)NCCCC[C@@H](C(N)=O)NC(=O)[C@@H](Cc2c[nH]c3ccccc23)NC(=O)[C@@H](CCCNC(=N)N)NC(=O)[C@@H](Cc2ccccc2)NC(=O)[C@@H]2CCCN2C(=O)[C@H](Cc2c[nH]c3ccccc23)NC1=O` has a %max [3] of 89%, a %max [4] of 84% and a %max [5] of 0%. It also gave a %max [2] of 100%.
`CCCC[C@H](NC(C)=O)C(=O)N[C@H]1CC(=O)NCCCC[C@@H](C(N)=O)NC(=O)[C@H](Cc2c[nH]c3ccccc23)NC(=O)[C@H](CCCNC(=N)N)NC(=O)[C@@H](Cc2ccccc2)NC(=O)[C@@H]2CCCN2C(=O)[C@H](Cc2c[nH]c3ccccc23)NC1=O` showed an IC50 [6] of over 1 µM, an IC50 ([7]; hek293) of over 1 µM and an EC50 [8] of over 1 µM. The EC50 ([9]; hek293) was 0.026 µM, the IC50 ([10]; hek293) was over 5 µM and the EC50 [11] was 0.22 µM. For the same compound, the EC50 [12] was 0.073 µM and the IC50 ([13]; hek293) was 0.58 µM.
Compound `CCCC[C@H](NC(C)=O)C(=O)N[C@H]1CC(=O)NCCCC[C@@H](C(N)=O)NC(=O)[C@H](Cc2c[nH]c3ccccc23)NC(=O)[C@H](CCCNC(=N)N)NC(=O)[C@@H](Cc2ccc3ccccc3c2)NC(=O)[C@@H]2CCCN2C(=O)[C@H](Cc2c[nH]c3ccccc23)NC1=O` has an EC50 ([9]; hek293) of over 1 µM.
With `CCCC[C@H](NC(C)=O)C(=O)N[C@H]1CC(=O)NCCCC[C@@H](C(N)=O)NC(=O)[C@H](Cc2c[nH]c3ccccc23)NC(=O)[C@H](CCCNC(=N)N)NC(=O)[C@@H](Cc2ccccc2)NC(=O)[C@@H]2CCCN2C(=O)[C@@H]2CCCN2C1=O` (Ac-[Nle]DPP[dF]RWK-NH2; lactam 2-8) the IC50 [7] was 1.3 µM, the EC50 [9] was 0.86 µM and the Activity [14] was 0%. It also gave an IC50 [10] of over 5 µM, an Activity [15] of 0% and an IC50 [13] of 0.59 µM. The %max [2] was 100%, the Activity [16] was 0% and the inhibition [17] was “inactive”.
For `CCCC[C@H](NC(C)=O)C(=O)N[C@H]1CC(=O)NCCCC[C@@H](C(N)=O)NC(=O)[C@H](Cc2c[nH]c3ccccc23)NC(=O)[C@H](CCCNC(=N)N)NC(=O)[C@@H](Cc2ccc3ccccc3c2)NC(=O)[C@@H]2CCCN2C(=O)[C@@H]2CCCN2C1=O` (Ac-[Nle]DPP[d2Nal]RWK-NH2; lactam 2-8), the IC50 [10] was over 5 µM and the %max [2] was 100%.
